Laboratory results published in ChEMBL document CHEMBL5150051, “Identification and Characterization of a Novel Indoleamine 2,3-Dioxygenase 1 Protein Degrader for Glioblastoma” (J Med Chem, 2022).
The source made the active and inactive calls. The rule behind the calls is not given here.

How the values were obtained:
[1] = biological target: Indoleamine 2,3-dioxygenase 1 (Homo sapiens, UniProt P14902); assay: Binding affinity to IDO1 (unknown origin) assessed as dissociation constant by bio-layer interferometry assay
How it was run: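 Bio-layer interferometry measured binding to IDO1 at 30 °C in PBS with 0.5% DMSO. Kd, kon and koff were derived.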

[2] = biological target: Protein cereblon/Indoleamine 2,3-dioxygenase 1 (Homo sapiens, UniProt P14902+Q96SW2); assay: Protac activity at CRBN/IDO1 in human U87 cells assessed as decrease in phosphorylated NF-kappaB p65 in nucleus at 1 to 10 uM measured after 24 hrs by Western blot analysis; type: cell-based; conditions: dose 1-10 µM
[3] = biological target: von Hippel-Lindau disease tumor suppressor/Indoleamine 2,3-dioxygenase 1 (Homo sapiens) (UniProt P14902+P40337); assay: Protac activity at IDO1/VHL in IFNgamma-stimulated human U87 cells assessed as IDO1 degradation at 10 uM measured after 24 hrs by Western blotting analysis relative to control; type: cell-based
How it was run: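 U87 GBM cells primed with human IFNγ 50 ng/mL for 24 h, then exposed to PROTAC at 10 μM for 24 h. Lysates run on western blot; IDO1 bands quantified by densitometry and expressed as percent of normalized IDO1 protein level.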

von Hippel-Lindau disease tumor suppressor/Indoleamine 2,3-dioxygenase 1 (Homo sapiens), sequence (P14902 whole entry, looked up): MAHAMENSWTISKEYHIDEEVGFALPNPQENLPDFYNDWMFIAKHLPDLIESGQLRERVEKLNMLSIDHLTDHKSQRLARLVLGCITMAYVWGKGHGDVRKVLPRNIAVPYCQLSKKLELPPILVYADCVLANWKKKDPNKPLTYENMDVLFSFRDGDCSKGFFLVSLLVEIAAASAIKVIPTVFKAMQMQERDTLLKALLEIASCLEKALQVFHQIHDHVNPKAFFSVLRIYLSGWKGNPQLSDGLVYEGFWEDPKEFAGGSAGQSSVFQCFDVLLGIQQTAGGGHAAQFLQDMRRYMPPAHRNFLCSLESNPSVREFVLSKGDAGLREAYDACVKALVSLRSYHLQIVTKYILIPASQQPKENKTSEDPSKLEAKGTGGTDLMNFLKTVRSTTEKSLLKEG
von Hippel-Lindau disease tumor suppressor/Indoleamine 2,3-dioxygenase 1 (Homo sapiens), sequence (P40337 whole entry, looked up): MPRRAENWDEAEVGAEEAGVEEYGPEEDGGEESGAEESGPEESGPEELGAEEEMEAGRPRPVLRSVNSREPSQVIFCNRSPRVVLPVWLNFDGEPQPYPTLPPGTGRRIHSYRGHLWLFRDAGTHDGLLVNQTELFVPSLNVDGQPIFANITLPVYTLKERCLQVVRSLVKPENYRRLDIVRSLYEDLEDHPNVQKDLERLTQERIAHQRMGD
Indoleamine 2,3-dioxygenase 1, sequence (P14902 whole entry): as the sequence (P14902 whole entry, looked up) above
Protein cereblon/Indoleamine 2,3-dioxygenase 1, sequence (P14902 whole entry, looked up): as above
Protein cereblon/Indoleamine 2,3-dioxygenase 1, sequence (Q96SW2 whole entry, looked up): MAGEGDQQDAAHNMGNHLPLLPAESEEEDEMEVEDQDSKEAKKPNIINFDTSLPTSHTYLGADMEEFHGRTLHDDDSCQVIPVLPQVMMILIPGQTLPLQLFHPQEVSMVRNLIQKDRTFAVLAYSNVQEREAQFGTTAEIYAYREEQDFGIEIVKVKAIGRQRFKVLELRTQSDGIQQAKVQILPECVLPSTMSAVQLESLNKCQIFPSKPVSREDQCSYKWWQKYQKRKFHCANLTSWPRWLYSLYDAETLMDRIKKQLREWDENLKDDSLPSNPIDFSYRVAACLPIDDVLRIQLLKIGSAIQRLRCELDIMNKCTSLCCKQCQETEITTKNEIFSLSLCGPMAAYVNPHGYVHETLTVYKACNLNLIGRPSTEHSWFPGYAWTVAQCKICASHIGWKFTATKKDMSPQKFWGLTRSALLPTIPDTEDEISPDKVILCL

Compound | Kd [1] [nM] | Activity [2] | Activity [3] [%]
C[C@@H](C(=O)Nc1ccc(OC2CCN(C(=O)CCOCCOCCNc3cccc4c3C(=O)N(C3CCC(=O)N(C)C3=O)C4=O)CC2)cc1)[C@H]1CC[C@@H](c2ccnc3ccc(F)cc32)CC1 (some centres not stated) | 1100 | Active | 
Cc1ncsc1-c1ccc(CNC(=O)[C@@H]2C[C@@H](O)CN2C(=O)[C@@H](NC(=O)C2(F)CC2)C(C)(C)C)c(OCCOCCOCCC(=O)N2CCC(Oc3ccc(NC(=O)[C@H](C)[C@H]4CC[C@@H](c5ccnc6ccc(F)cc65)CC4)cc3)CC2)c1 |  |  | 3
Cc1ncsc1-c1ccc(CNC(=O)[C@@H]2C[C@@H](O)CN2C(=O)[C@@H](NC(=O)C2(F)CC2)C(C)(C)C)c(OCCCCCCCCCOc2cc(NC(=O)[C@H](C)[C@H]3CC[C@@H](c4ccnc5ccc(F)cc54)CC3)ccc2Cl)c1 |  |  | 90
Cc1ncsc1-c1ccc(CNC(=O)[C@@H]2C[C@@H](O)CN2C(=O)[C@@H](NCCOCCOCCC(=O)N2CCC(Oc3ccc(NC(=O)[C@H](C)[C@H]4CC[C@@H](c5ccnc6ccc(F)cc65)CC4)cc3)CC2)C(C)(C)C)cc1 |  |  | 67
Cc1ncsc1-c1ccc(CNC(=O)[C@@H]2C[C@@H](O)CN2C(=O)[C@@H](NCCOCCOCCOCCOCCOCCOc2cc(NC(=O)[C@H](C)[C@H]3CC[C@@H](c4ccnc5ccc(F)cc54)CC3)ccc2Cl)C(C)(C)C)cc1 |  |  | 0
Cc1ncsc1-c1ccc(CNC(=O)[C@@H]2C[C@@H](O)CN2C(=O)[C@@H](NCCOCCC(=O)N2CCC(Oc3ccc(NC(=O)[C@H](C)[C@H]4CC[C@@H](c5ccnc6ccc(F)cc65)CC4)cc3)CC2)C(C)(C)C)cc1 |  |  | 88
Cc1ncsc1-c1ccc(CNC(=O)[C@@H]2C[C@@H](O)CN2C(=O)[C@@H](NCCOCCOCCOCCOCCOCCOc2cccc(NC(=O)[C@H](C)[C@H]3CC[C@@H](c4ccnc5ccc(F)cc54)CC3)c2)C(C)(C)C)cc1 |  |  | 0
Cc1ncsc1-c1ccc(CNC(=O)[C@@H]2C[C@@H](O)CN2C(=O)[C@@H](NC(=O)C2(F)CC2)C(C)(C)C)c(OCCOCCOCCOCCOc2ccc(NC(=O)[C@H](C)[C@H]3CC[C@@H](c4ccnc5ccc(F)cc54)CC3)cc2)c1 |  |  | 0
Cc1ncsc1-c1ccc(CNC(=O)[C@@H]2C[C@@H](O)CN2C(=O)[C@@H](NCCOCCOCCOCCOc2ccc(NC(=O)[C@H](C)[C@H]3CC[C@@H](c4ccnc5ccc(F)cc54)CC3)cc2)C(C)(C)C)cc1 |  |  | 0
Cc1ncsc1-c1ccc(CNC(=O)[C@@H]2C[C@@H](O)CN2C(=O)[C@@H](NC(=O)C2(F)CC2)C(C)(C)C)c(OCCCCCCOc2cc(NC(=O)[C@H](C)[C@H]3CC[C@@H](c4ccnc5ccc(F)cc54)CC3)ccc2Cl)c1 |  |  | 0
Cc1ncsc1-c1ccc(CNC(=O)[C@@H]2C[C@@H](O)CN2C(=O)[C@@H](NC(=O)C2(F)CC2)C(C)(C)C)c(OCCOCCOCCC(=O)N2CC(Oc3ccc(NC(=O)[C@H](C)[C@H]4CC[C@@H](c5ccnc6ccc(F)cc65)CC4)cc3)C2)c1 |  |  | 91
